The source made the active and inactive calls. The rule behind the calls is not given here.
How the values were obtained:
[1] = system: MDA-MB-231; assay: Induction of apoptosis in human MDA-MB-231 cells assessed as viable cells at 2 uM incubated for 24 hrs by annexin V-FITC and PI staining based flow cytometry analysis (reference value: 93.37 %); format: functional; settings: read-out: Activity
[2] = system: MDA-MB-231; assay: Induction of apoptosis in human MDA-MB-231 cells assessed as early apoptotic cells at 4 uM incubated for 24 hrs by annexin V-FITC and PI staining based flow cytometry analysis (reference value: 2.69 %); format: functional
[3] = system: MDA-MB-231; assay: Induction of apoptosis in human MDA-MB-231 cells assessed as late apoptotic cells at 4 uM incubated for 24 hrs by annexin V-FITC and PI staining based flow cytometry analysis (reference value: 3.72 %); format: functional
[4] = system: MDA-MB-231; assay: Induction of apoptosis in human MDA-MB-231 cells assessed as viable cells at 1 uM incubated for 24 hrs by annexin V-FITC and PI staining based flow cytometry analysis (reference value: 93.37 %); format: functional; settings: read-out: Activity
[5] = system: MDA-MB-231; assay: Induction of cell cycle arrest in human MDA-MB-231 cells assessed as G0/G1 phase accumulation at 4 uM incubated for 24 hrs by PI staining based flow cytometry analysis (reference value: 57.99 %); format: functional
[6] = target: T1, Signal transducer and activator of transcription 1-alpha/beta (Homo sapiens) (UniProt P42224); assay: Inhibition of STAT1 in human MDA-MB-231 cells assessed as reduction in STAT1 Y701 phosphorylation at 0.75 to 3 uM incubated for 24 hrs by Western blot analysis; format: cell-based; settings: dose 0.75-3 µM
T1 sequence (whole entry): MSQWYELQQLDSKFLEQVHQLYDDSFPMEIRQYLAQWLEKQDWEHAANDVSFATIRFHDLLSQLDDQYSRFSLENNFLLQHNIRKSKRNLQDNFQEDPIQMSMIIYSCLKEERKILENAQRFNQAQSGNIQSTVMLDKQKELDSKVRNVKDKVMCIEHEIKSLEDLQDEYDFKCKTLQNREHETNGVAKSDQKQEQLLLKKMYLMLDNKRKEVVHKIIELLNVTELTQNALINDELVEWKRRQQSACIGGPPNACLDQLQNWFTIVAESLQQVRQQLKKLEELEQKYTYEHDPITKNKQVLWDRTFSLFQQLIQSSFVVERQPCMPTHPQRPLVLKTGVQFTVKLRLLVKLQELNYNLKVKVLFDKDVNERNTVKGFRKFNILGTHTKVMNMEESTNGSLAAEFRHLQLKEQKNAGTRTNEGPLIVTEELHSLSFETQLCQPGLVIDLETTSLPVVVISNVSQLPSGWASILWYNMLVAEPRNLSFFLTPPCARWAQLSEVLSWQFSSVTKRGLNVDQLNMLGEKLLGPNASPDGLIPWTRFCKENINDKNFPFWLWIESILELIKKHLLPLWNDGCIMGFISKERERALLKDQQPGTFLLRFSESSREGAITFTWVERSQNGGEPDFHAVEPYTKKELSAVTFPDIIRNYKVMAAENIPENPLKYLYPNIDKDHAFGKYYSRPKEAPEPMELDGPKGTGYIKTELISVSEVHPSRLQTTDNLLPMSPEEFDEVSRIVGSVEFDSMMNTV
Procedure, shortened: (§1)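 MDA-MB-231 cells treated with a range of concentrations for 24 h. RIPA lysates with PMSF, 40 µg protein/lane, on 10% SDS-PAGE, then PVDF. Blocked in 5% milk/TBST for 2 h. Primary antibodies to STAT3, p-STAT3(Y705), STAT1, p-STAT1(Y701), c-Myc and Cyclin D1 overnight at 4 °C; GAPDH as loading control. HRP secondary for 1 h; ECL detection.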

[7] = target: T2, Signal transducer and activator of transcription 3 (Homo sapiens, UniProt P40763); assay: Inhibition of STAT3 in human MDA-MB-231 cells assessed as reduction in STAT3 Y705 phosphorylation in cytoplasm at 3 uM incubated for 24 hrs by immunofluorescence staining based fluorescence microscopy; format: subcellular
T2 sequence (P40763 whole entry): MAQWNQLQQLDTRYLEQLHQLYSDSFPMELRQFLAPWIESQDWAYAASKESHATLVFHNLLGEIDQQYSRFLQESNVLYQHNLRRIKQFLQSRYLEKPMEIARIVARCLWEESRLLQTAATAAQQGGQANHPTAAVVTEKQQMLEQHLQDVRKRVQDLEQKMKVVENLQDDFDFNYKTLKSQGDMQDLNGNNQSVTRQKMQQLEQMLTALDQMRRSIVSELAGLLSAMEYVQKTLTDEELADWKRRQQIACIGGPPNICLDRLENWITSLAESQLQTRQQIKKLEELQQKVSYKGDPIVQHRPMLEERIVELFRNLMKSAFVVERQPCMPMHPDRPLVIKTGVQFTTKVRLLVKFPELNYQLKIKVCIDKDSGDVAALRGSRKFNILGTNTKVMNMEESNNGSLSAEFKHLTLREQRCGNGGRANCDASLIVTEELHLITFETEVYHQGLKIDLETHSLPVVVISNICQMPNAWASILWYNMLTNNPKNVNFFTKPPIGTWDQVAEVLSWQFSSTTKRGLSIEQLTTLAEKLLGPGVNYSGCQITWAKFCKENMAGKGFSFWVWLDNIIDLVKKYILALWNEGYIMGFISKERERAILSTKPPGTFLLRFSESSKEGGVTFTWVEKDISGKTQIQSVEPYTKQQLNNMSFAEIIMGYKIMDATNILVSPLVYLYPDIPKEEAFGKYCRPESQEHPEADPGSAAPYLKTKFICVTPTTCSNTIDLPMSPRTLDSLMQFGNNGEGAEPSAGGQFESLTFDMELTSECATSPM
Procedure, shortened: (§2)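 MDA-MB-231 cells at 1×10^4 per dish, adhered overnight, then exposed to 3.0 µM for 24 h. Fixed in 4% paraformaldehyde and permeabilized with 0.5% Triton X-100. Blocked in 5% BSA for 1 h. Anti-p-STAT3 primary overnight at 4 °C, then Alexa Fluor 546 anti-rabbit for 1 h at RT. Hoechst nuclear stain; imaged by fluorescence microscopy.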

[8] = target: T2, Signal transducer and activator of transcription 3; assay: Inhibition of STAT3 in human MDA-MB-231 cells assessed as reduction in STAT3 Y705 phosphorylation in nucleus at 3 uM incubated for 24 hrs by immunofluorescence staining based fluorescence microscopy; format: subcellular; procedure, shortened: as §2
[9] = system: MDA-MB-231; assay: Effect on STAT3 expression in human MDA-MB-231 cells at 0.75 to 3 uM incubated for 24 hrs by Western blot analysis; format: functional, cell-based; settings: dose 0.75-3 µM; procedure, shortened: as §1
[10] = target: T2, Signal transducer and activator of transcription 3; assay: Displacement of 5-FAM-GpYLPQTV-NH2 from His-tagged STAT3 (unknown origin) (127 to 722 residues) incubated for 30 mins followed by fluorescent peptide probe addition and measured after 1 hr by fluorescence polarization based competition binding assay
[11] = system: MDA-MB-231; assay: Induction of cell cycle arrest in human MDA-MB-231 cells assessed as G0/G1 phase accumulation at 1 uM incubated for 24 hrs by PI staining based flow cytometry analysis (reference value: 57.99 %); format: functional
[12] = system: Mus musculus; assay: In vivo inhibition of STAT3 in BALB/c mouse xenografted with human MDA-MB-231 cells assessed as reduction in STAT3 Y705 phosphorylation in tumor tissue at 10 mg/kg, ip administered once daily for 21 days and measured on day 21 by immunofluorescent staining based fluorescence microscopy; format: functional, organism-based; settings: dose 10.0 mg/kg/day, time 21.0 day
Procedure, shortened: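 Tumors from the xenograft study (10 mg/kg i.p. daily, 21 days) were sectioned and fixed. Sections were stained with anti-p-STAT3 overnight at 4 °C, then Cy3 anti-rabbit secondary for 40 min at 37 °C. Nuclei stained with DAPI; imaged by fluorescence microscopy. Mean ± SEM, n=4.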

[13] = system: MDA-MB-231; assay: Induction of apoptosis in human MDA-MB-231 cells incubated for 24 hrs by annexin V-FITC and PI staining based flow cytometry analysis; format: functional, cell-based; settings: dose 1-4 µM
[14] = system: MDA-MB-231; assay: Antitumor activity against human MDA-MB-231 cells xenografted in BALB/c mouse assessed reduction in tumor weight at 5 mg/kg, ip administered once daily for 21 days and measured on day 21 relative to control; format: functional; settings: MDA-MB-231, ip, 504 h, time 21 day
Procedure, shortened: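 Female BALB/c nude mice, 5 weeks old (16–18 g), were given 5×10^6 MDA-MB-231 cells subcutaneously. At ~50 mm³, mice were randomized to three groups (n=6): vehicle, 5 or 10 mg/kg i.p. daily for 21 days. Tumor volume (length×width²/2) was measured every 3 days and body weight recorded. Tumors were excised and weighed at the end. TGI derived versus control; mean ± SEM.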

[15] = target: T2, Signal transducer and activator of transcription 3; assay: Inhibition of STAT3 in human MDA-MB-231 cells assessed as reduction in c-myc expression incubated for 24 hrs by Western blot analysis; format: cell-based; settings: dose 0.75-3 µM; procedure, shortened: as §1
[16] = system: MDA-MB-231; assay: Induction of apoptosis in human MDA-MB-231 cells assessed as early apoptotic cells at 1 uM incubated for 24 hrs by annexin V-FITC and PI staining based flow cytometry analysis (reference value: 2.69 %); format: functional

SMILES: COc1ccc(NC2=CC(=O)c3cc(C(C)=O)oc3C2=O)cc1
- viability at 2 µM [1]: 82.2%
- Activity [2]: 10.25%
- Activity [3]: 22.03%
- viability at 1 µM [4]: 87.9%
- Activity [5]: 35.39%
- inhibition [6]: inactive
- inhibition [7]: Active
- inhibition [8]: Active
- Activity [9]: inactive
- IC50 [10]: 5.18 µM
- inhibition ([10]; time 1.5 hrs): Dose-dependent effect
- Activity [11]: 49.42%
- inhibition [12]: Active
- Activity [13]: Dose-dependent effect
- inhibition in vivo at 5 mg/kg/day [14]: 26%
- inhibition [15]: Dose-dependent effect
- Activity [16]: 5.21%
